# From PubChem
# PAFAH2 FP inh = inhibitors of human PAFAH2; recombinant PAFAH2, FP-rhodamine activity probe, fluorescence polarization; inhibition, % at 3.39 µM; 0.99% of 340,000 active; AID 492956;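 active = inhibition above the mean over all tested compounds plus 3 SD, cut at about 30% in these data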;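 note: inhibitors block probe labeling of enzyme so polarization drops; 0% = enzyme with DMSO and 100% = wells lacking PAFAH2 protein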
# TDP2 inh = TDP2 (human) inhibition, absorbance primary screen | 0.34% of 370,000 active | O95551 | inhibition, % at 12.8 µM | recombinant TDP2, T5PNP hydrolysis, p-nitrophenol absorbance 415 nm;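 active = inhibition above the mean of all tested compounds plus 3 SD, set per campaign, cut at about 25% in these data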;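 note: 0% = DMSO with enzyme and 100% = buffer with substrate but no TDP2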
#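 Test system: human TDP2 enzyme; Input: 120 nM TDP2 per well; Buffer or medium: Mg2+-containing Tris-HCl buffer, pH 7.5; Reagent: 5 mM T5PNP; Dosing: 12.8 µM single point, 1% DMSO; Incubation: reaction 2 h, 37 °C; Detection: p-Nitrophenol epi absorbance; Read-out: % inhibition relative to enzyme-containing and enzyme-free wells; Replicates: single well per compound.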
# PAFAH1B2 FP inh = PAFAH1B2 (human) inhibition; P68402; inhibition, % at 3.39 µM; recombinant PAFAH1B2, FP-rhodamine activity probe, fluorescence polarization; 1.2% of 340,000 active; AID 492953;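 active = inhibition above the mean of all tested compounds plus 3 SD, cut at about 24% in these data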;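 note: 0% = enzyme with DMSO and 100% = wells lacking PAFAH1B2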
# Target sequence (P68402 whole entry, looked up): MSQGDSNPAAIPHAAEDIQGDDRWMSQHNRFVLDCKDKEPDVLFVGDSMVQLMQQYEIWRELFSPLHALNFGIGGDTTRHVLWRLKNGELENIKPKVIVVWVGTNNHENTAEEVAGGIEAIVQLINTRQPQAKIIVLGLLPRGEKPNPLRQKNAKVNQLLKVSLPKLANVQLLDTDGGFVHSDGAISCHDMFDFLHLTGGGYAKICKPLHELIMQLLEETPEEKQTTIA
# PAFAH1B3 FP inh = PAFAH1B3 (human) inhibition; 0.28% of 340,000 active; AID 492972; inhibition, % at 3.39 µM; recombinant PAFAH1B3, FP-rhodamine probe, fluorescence polarization;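 active = inhibition above the screen-wide average of all tested compounds plus 3 SD, cut at about 25% in these data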;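 note: 0% = enzyme with DMSO only and 100% = wells lacking PAFAH1B3 protein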
# Target sequence (Q15102 whole entry, looked up): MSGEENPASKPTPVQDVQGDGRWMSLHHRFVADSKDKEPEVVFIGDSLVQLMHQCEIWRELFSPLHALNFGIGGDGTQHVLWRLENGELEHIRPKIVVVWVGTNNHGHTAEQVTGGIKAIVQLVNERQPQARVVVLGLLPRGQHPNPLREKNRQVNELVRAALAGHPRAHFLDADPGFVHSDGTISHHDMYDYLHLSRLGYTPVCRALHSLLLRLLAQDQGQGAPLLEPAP
# Apaf-1 inh = inhibitors of human Apaf-1 apoptosome | reconstituted apoptosome caspase-3 activity, DEVD-Rh110 fluorescence | inhibition, % at 20 µM | 0.71% of 330,000 active | AID 489030; active = inhibition of at least 40% at 20 µM;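 note: plate controls were DMSO wells for no effect and DEVD-CHO caspase inhibitor wells for full effect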
#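 detection = Rh110 fluorescence intensity | test system = biochemical Apaf-1 apoptosome reconstitution | also added = cytochrome c and DEVD-Rh110 substrate | schedule = 30 min plus 50 min, RT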
# * marks the source's active call; other numbers are inactive results; / = no result shown. Shown are actives, neighbours in structure and some others; about 2.3% of the full set was active somewhere.
SMILES,PAFAH2 FP inh,TDP2 inh,PAFAH1B2 FP inh,PAFAH1B3 FP inh,Apaf-1 inh
COc1ccc(-n2nc3c(N4CCC(C(=O)NCc5ccccc5C)CC4)nnc(C)c3c2C)cc1,1,/,-6,-2,59*
COc1ccc(Cc2ccccc2C(=O)O)cc1,5,5,0,1,/
CCCCN=Cc1c(C)[nH]n(-c2ccccc2)c1=S,-2,-8,10,6,-80
COC(=O)C1CCN(C(=O)COC(=O)c2ccc3[nH]c4c(c3c2)CCCC4)CC1,8,3,0,6,-1
COC(=O)CC1=NN(c2ccc(OC)cc2)C(=O)C1,4,0,2,-2,4
NC(=O)c1ccsc1NC(=O)c1ccc([N+](=O)[O-])o1,36*,4,9,9,16
COC(=O)C(Cc1ccc(O)cc1)NC(=O)C(C)NC(=O)c1ccc(C(C)(C)C)cc1 (stereo not drawn),6,-27,27*,7,13
CC1CCN(S(=O)(=O)c2cccc(C(=O)N(C)C3CCS(=O)(=O)C3)c2)CC1 (stereo not drawn),-5,-2,33*,7,1
COc1cc(C(=O)NCC2CCCO2)ccc1OCc1ccc(Cl)cc1 (stereo not drawn),4,0,9,5,3
COc1ccc(C[N+]2=C(N)NC3=C4CCCCC4n4c(=O)n(-c5ccccc5)c(=O)n4C3C2)c(OC)c1 (stereo not drawn),/,4,/,/,/
CCS(=O)(=O)c1ccc(O)c(NC(=O)/C=C/c2ccc(Cl)cc2)c1,66*,11,-4,4,3
CC(=O)c1cccc(NC(=S)Nc2cccc3ccccc23)c1,-6,-4,6,1,81*
COC(=O)C1=C(C)N(Cc2ccccc2C(F)(F)F)C(=NCc2ccccc2C(F)(F)F)NC1c1ccc(Cl)cc1 (stereo not drawn),/,-8,/,/,/
Cc1ccc(-c2nc(C3CCCN(S(=O)(=O)c4ccccc4)C3)no2)cc1 (stereo not drawn),/,2,/,/,/
CCOC(=O)N1CCN(C(=O)C[C@H]2C[C@@]3(C(=O)OC)C(=C[C@H](COCc4ccccc4)O[C@@H]3C)N(Cc3ccc4c(c3)OCO4)C2=O)CC1,/,-2,/,/,/
CCOC(=O)NNc1ccc2nonc2c1[N+](=O)[O-],/,/,/,/,96*
CCOc1ccc(-n2c(SCC(=O)NN=Cc3ccc(C(=O)O)cc3)nnc2-c2cccnc2)cc1,/,5,/,/,/
Cc1cccc(CN2CCN(C(C)C(=O)NC(C)c3ccccc3)CC2)c1 (stereo not drawn),-2,3,3,-8,6
Cc1c(C)c2c(OCC(=O)N3CCC(C(=O)NCC(C)C)CC3)cc3c(c2oc1=O)CCC(C)(C)O3,50*,/,1,5,3
O=c1c2c(nc3cc(-c4ccc(Cl)cc4)[nH]n13)CCS2,20,0,32*,5,5
CC(NC(=O)COC(=O)C12CC3CC(CC(O)(C3)C1)C2)c1ccccc1 (stereo not drawn),20,-6,4,6,6
CC1=[N+](C)c2c(ccc3cccnc23)C1(C)C,-93,38*,-100,-147,/
COc1ccccc1N1CCN(N=Cc2ccccc2Br)CC1,/,0,/,/,/
O=C(CN1CCN(S(=O)(=O)c2ccc(Cl)cc2)CC1)Nc1ccc(F)cc1F,-2,/,28*,6,23
S=C(Nc1cc(Cl)cc(Cl)c1)NC(c1ccccc1)c1ccccc1,/,-9,/,/,/
SMILES,PAFAH2 FP inh,TDP2 inh,PAFAH1B2 FP inh,PAFAH1B3 FP inh,Apaf-1 inh
O=C(CC1CCCC1)N1CCCC(Nc2ccc(F)cc2)C1 (stereo not drawn),3,-1,16,7,3
CCOC(=O)Cn1cc(CN2CCS(=O)(=O)N(Cc3ccc(Cl)cc3)C(C(=O)OC)C2)nn1 (stereo not drawn),/,0,/,/,/
O=C(O)C/C(=C\c1cc2c(cc1Br)OCO2)c1nc2ccccc2s1,8,-5,73*,-2,13
O=C(COC(=O)c1ccc(O)cc1)NC1CCCCCCC1,/,-4,/,/,/
CC1CCN(S(=O)(=O)c2ccc(NC(=O)CN3CCCCCC3)cc2)CC1,-3,-5,30*,2,16
COc1ccc(C)cc1NC(=O)CN1CCN(S(=O)(=O)c2ccc(Br)cc2)CC1,2,7,28*,-3,21
COc1cccc(N2C(=O)CC(Nc3ccc(N4CCOCC4)cc3)C2=O)c1 (stereo not drawn),33*,/,6,5,-393
Clc1ccc(-c2nnc3sc(Cc4cccs4)nn23)cc1,6,-5,3,16,58*
COCC#Cc1ccc(CC[C@H]2O[C@H]3CC[C@@H](CO)O[C@H]3C[C@H]2n2cc(C3CC3)nn2)cc1,/,-3,/,/,/
O=C1OC(Nc2cc(Br)cc3cccnc23)c2ccccc21 (stereo not drawn),22,79*,18,69*,97*
